Results: PMC5601358 (Journal of Medicinal Chemistry, 2017)

Assays:
[1] = biological target: T1, human adenosine A3 receptor (Homo sapiens, UniProt P0DMS8); test: Radioligand competition association assay with [3H]34; assay type: binding; details: for residence time: read-out: RT (residence time)
T1 sequence (P0DMS8 1-318): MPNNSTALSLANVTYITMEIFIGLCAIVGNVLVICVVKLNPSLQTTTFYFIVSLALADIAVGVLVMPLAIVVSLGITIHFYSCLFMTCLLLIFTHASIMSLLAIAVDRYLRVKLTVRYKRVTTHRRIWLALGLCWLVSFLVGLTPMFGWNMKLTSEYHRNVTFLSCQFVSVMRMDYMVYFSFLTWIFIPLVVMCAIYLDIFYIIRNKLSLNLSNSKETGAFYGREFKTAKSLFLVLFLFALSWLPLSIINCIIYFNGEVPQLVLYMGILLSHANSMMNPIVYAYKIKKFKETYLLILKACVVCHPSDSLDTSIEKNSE

[2] = biological target: T1, human adenosine A3 receptor; test: Radioligand displacement assay with [3H]34; assay type: binding; details: 25 °C, [3H]34, hA3R stably expressed on CHO cell membranes, n ≥ 3
[3] = biological target: T2, hA3R stably expressed on CHO cell membranes (Homo sapiens, UniProt P0DMS8); test: [35S]GTPγS binding assay, 2-Cl-IB-MECA-stimulated, Schild analysis; assay type: biochemical; details: for Mode of antagonism: 2-Cl-IB-MECA concentration-effect curves, antagonist at 30-, 100-, 300-fold Ki; for Schild slope: Coincubation with 2-Cl-IB-MECA 30 min, 25 °C
T2 sequence (P0DMS8 1-318): T1 sequence (P0DMS8 1-318)
In short: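 CHO membranes stably expressing human A3 receptor (15 μg) in 50 mM Tris-HCl, 5 mM MgCl2, 1 mM EDTA, 0.05% BSA, 1 mM DTT, pH 7.4, with 1 μM GDP and 5 μg saponin. Agonist 0.1 nM–10 μM plus ~0.3 nM [35S]GTPγS (final). DMSO ≤0.1%. Basal: untreated membranes; maximum: 10 μM agonist. GF/B filtration, scintillation counting. Curves normalized and combined, n ≥ 3.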

SMILES | koff [1] | kon [1] | residence time [1] | pKi ± SEM [2] | Mode of antagonism [3] | Schild slope [3]
CCCCCn1c(=O)c2c(nc3cc(OC)ccn32)n(Cc2ccccc2)c1=O [Compound 9, 1-Benzyl-8-methoxy-3-pentyl-1H,3H-pyrido[2,1-f]purine-2,4-dione] | 0.0006 s⁻¹ | 1.1e+06 M⁻¹ s⁻¹ | 28 ± 2.2 min | – | – | –
CCc1ccc(Cn2c(=O)n(CC3CC3)c(=O)c3c2nc2cc(OC)ccn23)cc1 [Compound 26, 3-(Cyclopropylmethyl)-1-(4-ethylbenzyl)-8-methoxypyrido[2,1-f]purine-2,4(1H,3H)-dione] | – | – | – | 9.2 ± 0.04 | – | –
COc1cccc(Cn2c(=O)n(CC3CC3)c(=O)c3c2nc2cc(OC)ccn23)c1 [Compound 27, 3-(Cyclopropylmethyl)-8-methoxy-1-(3-methoxybenzyl)pyrido[2,1-f]purine-2,4(1H,3H)-dione] | 4.7e-05 s⁻¹ | 480000 M⁻¹ s⁻¹ | 376 ± 58 min | – | insurmountable antagonism | 0.9 ± 0.2
COc1ccc(Cn2c(=O)n(CC3CC3)c(=O)c3c2nc2cc(OC)ccn23)cc1 [Compound 28, 3-(Cyclopropylmethyl)-8-methoxy-1-(4-methoxybenzyl)pyrido[2,1-f]purine-2,4(1H,3H)-dione] | 7.8e-05 s⁻¹ | 480000 M⁻¹ s⁻¹ | 250 ± 72 min | – | – | –
CCCCCCn1c(=O)c2c(nc3cc(OC)ccn32)n(Cc2ccccc2)c1=O [Compound 10, 1-Benzyl-3-hexyl-8-methoxypyrido[2,1-f]purine-2,4(1H,3H)-dione] | 8.2e-05 s⁻¹ | 230000 M⁻¹ s⁻¹ | 213 ± 35 min | 8.6 ± 0.1 | – | –
COc1ccn2c(c1)nc1c2c(=O)n(CC2CC2)c(=O)n1Cc1ccc(Cl)c(Cl)c1 [Compound 31, 3-(Cyclopropylmethyl)-1-(3,4-dichlorobenzyl)-8-methoxypyrido[2,1-f]purine-2,4(1H,3H)-dione] | 5.3e-05 s⁻¹ | 100000 M⁻¹ s⁻¹ | 391 ± 137 min | – | – | –
COc1ccn2c(c1)nc1c2c(=O)n(CC2CC2)c(=O)n1Cc1cccc(Cl)c1 [Compound 29, 1-(3-Chlorobenzyl)-3-(cyclopropylmethyl)-8-methoxypyrido[2,1-f]purine-2,4(1H,3H)-dione] | 0.00047 s⁻¹ | 820000 M⁻¹ s⁻¹ | 36 ± 5.5 min | – | – | –
COc1ccn2c(c1)nc1c2c(=O)[nH]c(=O)n1Cc1ccccc1 [Compound 5, 1-Benzyl-8-methoxy-1H,3H-pyrido[2,1-f]purine-2,4-dione] | 0.014 s⁻¹ | 530000 M⁻¹ s⁻¹ | 2.2 ± 1.4 min | – | surmountable antagonism | 1.0 ± 0.2
CCCCCCCn1c(=O)c2c(nc3cc(OC)ccn32)n(Cc2ccccc2)c1=O [Compound 11, 1-Benzyl-3-heptyl-8-methoxypyrido[2,1-f]purine-2,4(1H,3H)-dione] | 6.2e-05 s⁻¹ | 420000 M⁻¹ s⁻¹ | 278 ± 45 min | – | – | –
COc1ccn2c(c1)nc1c2c(=O)n(CC2CC2)c(=O)n1Cc1ccc(Cl)cc1 [Compound 30, 1-(4-Chlorobenzyl)-3-(cyclopropylmethyl)-8-methoxypyrido[2,1-f]purine-2,4(1H,3H)-dione] | 0.00082 s⁻¹ | 3e+06 M⁻¹ s⁻¹ | 20 ± 0.5 min | – | – | –

The remaining lines, values ahead:

koff [1] | kon [1] | residence time [1] | pKi ± SEM [2] | Mode of antagonism [3] | Schild slope [3] | SMILES
0.00011 s⁻¹ | 550000 M⁻¹ s⁻¹ | 250 ± 147 min | – | – | – | COc1ccn2c(c1)nc1c2c(=O)n(CC(C)(C)C)c(=O)n1Cc1ccccc1 [Compound 18, 1-Benzyl-8-methoxy-3-(3-neopentyl)-1H,3H-pyrido[2,1-f]purine-2,4-dione]
– | – | – | 8.3 ± 0.1 | – | – | C=CCn1c(=O)c2c(nc3cc(OC)ccn32)n(Cc2ccccc2)c1=O [Compound 12, 3-Allyl-1-benzyl-8-methoxypyrido[2,1-f]purine-2,4(1H,3H)-dione]
0.00032 s⁻¹ | 850000 M⁻¹ s⁻¹ | 52 ± 0.3 min | – | – | – | CCCn1c(=O)c2c(nc3cc(OC)ccn32)n(Cc2ccccc2)c1=O [Compound 1, 1-Benzyl-8-methoxy-3-propyl-1H,3H-pyrido[2,1-f]purine-2,4-dione]
0.00063 s⁻¹ | 430000 M⁻¹ s⁻¹ | 27 ± 2.6 min | 7.7 ± 0.2 | – | – | COCCn1c(=O)c2c(nc3cc(OC)ccn32)n(Cc2ccccc2)c1=O [Compound 15, 1-Benzyl-8-methoxy-3-(2-methoxyethyl)-1H,3H-pyrido[2,1-f]purine-2,4-dione]
6e-05 s⁻¹ | 2.8e+06 M⁻¹ s⁻¹ | 315 ± 105 min | – | – | – | COc1ccn2c(c1)nc1c2c(=O)n(CC2CC2)c(=O)n1Cc1ccccc1 [Compound 2, 1-Benzyl-3-(cyclopropylmethyl)-8-methoxypyrido[2,1-f]purine-2,4(1H,3H)-dione]
0.0002 s⁻¹ | 780000 M⁻¹ s⁻¹ | 148 ± 102 min | – | – | – | COc1ccn2c(c1)nc1c2c(=O)n(CC(C)C)c(=O)n1Cc1ccccc1 [Compound 17, 1-Benzyl-3-isobutyl-8-methoxypyrido[2,1-f]purine-2,4(1H,3H)-dione]
